ChEMBL document CHEMBL4732265, “Identification of Piperidine-3-carboxamide Derivatives Inducing Senescence-like Phenotype with Antimelanoma Activities” (ACS Med Chem Lett, 2021)
pEC50, pIC50: −log10 of the molar value. Calls of active or inactive are those of the source. The calls are words filed in the database; no cut-off is given here.

tested on: A-375; test: Induction of cell senescence in human A-375 cells assessed by increased SA-beta-Gal activity at 37 nM measured after 3 days by Hoechst staining based imaging analysis; assay type: functional; details: time 3.0 day
In short: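 A375 cells were treated with or without 37 nM agent in 0.5% DMSO for 3 days. Senescence was read in two ways: by Hoechst 33342/LysoTracker Red/CellMask phenomic imaging, and by SA-β-gal staining.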

Row | SMILES | Activity
1 | COc1cccc2c1C(=O)c1c(O)c3c(c(O)c1C2=O)C[C@@](O)(C(=O)CO)C[C@@H]3O[C@H]1C[C@H](N)[C@H](O)[C@H](C)O1 [DOXORUBICIN] | Active

tested on: not listed separately; test: Metabolic stability at phase 1 in human liver microsomes; assay type: ADME, Microsome; details: not given

Row | Stabilty | SMILES
2 | Stable | O=C(Nc1ccc(-c2ccc[nH]2)cn1)[C@H]1CCCN(Cc2ccc(F)c(F)c2)C1
3 | Stable | O=C(Nc1ccc(-c2cscn2)cc1)C1CCCN(Cc2ccc(F)c(F)c2)C1 (stereo unspecified)

tested on: A-375; test: Induction of senescence in human A-375 cells treated for 3 days by Hoechst staining based imaging analysis; assay type: functional, cell-based; details: A-375, 72 h
In short: (§1)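 A375 melanoma cells were treated for 3 days with a 3-fold dilution series in 0.5% DMSO and stained with Hoechst 33342, LysoTracker Red DND-99 and CellMask. Image analysis scored cell and nucleus size, granule size and spacing, and cytoplasmic texture to give the percentage of senescent cells per well. EC50 is the concentration inducing senescence in half the population, taken from dose–response curves. Run in duplicate; Z′ about 0.8.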

Row | pEC50 | SMILES
4 | 4.96 | O=C(Nc1ccc(-c2ccccn2)cc1)C1CCCN(Cc2ccc(F)c(F)c2)C1 (stereo unspecified)
5 | 5.30 | O=C(Nc1ccc(-c2ccccc2)cc1)C1CCCN(Cc2ccc(F)c(F)c2)C1 (stereo unspecified)
6 | 7.00 | O=C(Nc1ccc(-c2ccc[nH]2)cc1F)[C@H]1CCCN(Cc2ccc(F)c(F)c2)C1
7 | 5.40 | O=C(Nc1ccc(-c2cscn2)cc1)[C@@H]1CCCN(Cc2ccc(F)c(F)c2)C1
8 | < 4.70 | O=C(NC1CCCN(Cc2ccc(F)c(F)c2)C1)c1ccc(-c2cscn2)cc1 (stereo unspecified)
9 | 6.22 | O=C(Nc1ccc(-c2cscn2)cc1)C1CCCN(Cc2ccc3c(c2)OCO3)C1 (stereo unspecified)
10 | < 4.70 | O=C(Nc1ccc(-c2cscn2)cc1)C1CCCN(Cc2cccc(C(F)(F)F)c2)C1 (stereo unspecified)
11 | < 4.70 | O=C(Nc1ccc(-c2cscn2)cc1)C1CCCN(Cc2cccc(OC(F)(F)F)c2)C1 (stereo unspecified)
12 | 5.30 | O=C(Nc1ccc(-c2cscn2)cc1)C1CCCN(Cc2cccc(F)c2)C1 (stereo unspecified)
13 | 5.82 | O=C(Nc1ccc(-c2cscn2)cc1)C1CCCN(Cc2cc(F)cc(F)c2)C1 (stereo unspecified)
14 | 5.71 | O=C(Nc1ccc(-c2ccsc2)cc1)C1CCCN(Cc2ccc(F)c(F)c2)C1 (stereo unspecified)
15 | 6.14 | O=C(Nc1ccc(-c2ccc[nH]2)cc1)C1CCCN(Cc2ccc(F)c(F)c2)C1 (stereo unspecified)
16 | < 4.70 | O=C(Nc1ccc(-c2cscn2)cc1)C1CCCN(C(=O)c2ccc(F)c(F)c2)C1 (stereo unspecified)
17 | 5.52 | O=C(Nc1ccc(-c2ccoc2)cc1)C1CCCN(Cc2ccc(F)c(F)c2)C1 (stereo unspecified)
18 | < 4.70 | O=C(Nc1ccc(-c2cscn2)cc1)C1CN(Cc2ccc(F)c(F)c2)C1
19 | 5.90 | O=C(Nc1ccc(-c2cscn2)cc1)C1CCCN(Cc2cc(F)c(F)c(F)c2)C1 (stereo unspecified)
20 | < 4.70 | COc1cccc(CN2CCCC(C(=O)Nc3ccc(-c4cscn4)cc3)C2)c1 (stereo unspecified)
21 | 5.97 | O=C(Nc1ccc(-c2cccnc2)cc1)C1CCCN(Cc2ccc(F)c(F)c2)C1 (stereo unspecified)
22 | 7.40 | O=C(Nc1ccc(-c2ccc[nH]2)cn1)[C@H]1CCCN(Cc2ccc(F)c(F)c2)C1
23 | < 4.70 | O=C(Nc1ccc(-c2cscn2)cc1)C1CCCN(S(=O)(=O)c2ccc(F)c(F)c2)C1 (stereo unspecified)
24 | 5.10 | O=C(Nc1ccc(-c2cscn2)cc1)C1CCN(Cc2ccc(F)c(F)c2)C1 (stereo unspecified)
25 | 5.91 | O=C(Nc1ccc(-c2cscn2)cc1)C1CCCN(Cc2ccc(F)c(F)c2)C1 (stereo unspecified)

tested on: A-375; test: Anti melanoma activity in human A-375 cells assessed by decreased cell number measured after 3 days; assay type: functional, cell-based; details: time 3.0 day
In short: (§2)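 A375 human melanoma cells exposed to compound for 3 days in 3-fold serial dilution in 0.5% DMSO. Cells were stained with Hoechst 33342, LysoTracker Red DND-99 and CellMask, then imaged and segmented by a customized algorithm. Cell number per well was counted, and IC50 is the concentration reducing cell number by 50%, taken from dose–response curves. Run in duplicate.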

Row | SMILES | Activity
26 | O=C(Nc1ccc(-c2cscn2)cc1)C1CCCN(Cc2ccc(F)c(F)c2)C1 (stereo unspecified) | Active

tested on: A-375; test: Anti melanoma activity in human A-375 cells assessed as inhibition of cell growth after 3 days; assay type: functional, cell-based; details: time 3.0 day; in short: as §2

Row | SMILES | Activity
27 | O=C(Nc1ccc(-c2ccc[nH]2)cn1)[C@H]1CCCN(Cc2ccc(F)c(F)c2)C1 | Active

tested on: not listed separately; test: Metabolic stability at phase 1 in mouse liver microsomes; assay type: ADME, Microsome; details: not given

Row | Stabilty | SMILES
28 | Stable | O=C(Nc1ccc(-c2ccc[nH]2)cn1)[C@H]1CCCN(Cc2ccc(F)c(F)c2)C1
29 | Stable | O=C(Nc1ccc(-c2cscn2)cc1)C1CCCN(Cc2ccc(F)c(F)c2)C1 (stereo unspecified)

tested on: A-375; test: Antiproliferative activity in human A-375 cells assessed as reduction of cell number; assay type: functional, cell-based; details: not given; in short: as §2

Row | pIC50 | SMILES
30 | 5.05 | O=C(Nc1ccc(-c2ccccn2)cc1)C1CCCN(Cc2ccc(F)c(F)c2)C1 (stereo unspecified)
31 | 5.59 | O=C(Nc1ccc(-c2ccccc2)cc1)C1CCCN(Cc2ccc(F)c(F)c2)C1 (stereo unspecified)
32 | 6.89 | O=C(Nc1ccc(-c2ccc[nH]2)cc1F)[C@H]1CCCN(Cc2ccc(F)c(F)c2)C1
33 | 5.22 | O=C(Nc1ccc(-c2cscn2)cc1)[C@@H]1CCCN(Cc2ccc(F)c(F)c2)C1
34 | < 4.70 | O=C(NC1CCCN(Cc2ccc(F)c(F)c2)C1)c1ccc(-c2cscn2)cc1 (stereo unspecified)
35 | 6.20 | O=C(Nc1ccc(-c2cscn2)cc1)C1CCCN(Cc2ccc3c(c2)OCO3)C1 (stereo unspecified)
36 | < 4.70 | O=C(Nc1ccc(-c2cscn2)cc1)C1CCCN(Cc2cccc(C(F)(F)F)c2)C1 (stereo unspecified)
37 | < 4.70 | O=C(Nc1ccc(-c2cscn2)cc1)C1CCCN(Cc2cccc(OC(F)(F)F)c2)C1 (stereo unspecified)
38 | 5.61 | O=C(Nc1ccc(-c2cscn2)cc1)C1CCCN(Cc2cccc(F)c2)C1 (stereo unspecified)
39 | 5.87 | O=C(Nc1ccc(-c2cscn2)cc1)C1CCCN(Cc2cc(F)cc(F)c2)C1 (stereo unspecified)
40 | 6.02 | O=C(Nc1ccc(-c2ccsc2)cc1)C1CCCN(Cc2ccc(F)c(F)c2)C1 (stereo unspecified)
41 | 6.44 | O=C(Nc1ccc(-c2ccc[nH]2)cc1)C1CCCN(Cc2ccc(F)c(F)c2)C1 (stereo unspecified)
42 | < 4.70 | O=C(Nc1ccc(-c2cscn2)cc1)C1CCCN(C(=O)c2ccc(F)c(F)c2)C1 (stereo unspecified)
43 | 5.89 | O=C(Nc1ccc(-c2ccoc2)cc1)C1CCCN(Cc2ccc(F)c(F)c2)C1 (stereo unspecified)
44 | < 4.70 | O=C(Nc1ccc(-c2cscn2)cc1)C1CN(Cc2ccc(F)c(F)c2)C1
45 | 6.40 | O=C(Nc1ccc(-c2cscn2)cc1)C1CCCN(Cc2cc(F)c(F)c(F)c2)C1 (stereo unspecified)
46 | < 4.70 | COc1cccc(CN2CCCC(C(=O)Nc3ccc(-c4cscn4)cc3)C2)c1 (stereo unspecified)
47 | 6.21 | O=C(Nc1ccc(-c2cccnc2)cc1)C1CCCN(Cc2ccc(F)c(F)c2)C1 (stereo unspecified)
48 | 7.52 | O=C(Nc1ccc(-c2ccc[nH]2)cn1)[C@H]1CCCN(Cc2ccc(F)c(F)c2)C1
49 | < 4.70 | O=C(Nc1ccc(-c2cscn2)cc1)C1CCCN(S(=O)(=O)c2ccc(F)c(F)c2)C1 (stereo unspecified)
50 | 5.00 | O=C(Nc1ccc(-c2cscn2)cc1)C1CCN(Cc2ccc(F)c(F)c2)C1 (stereo unspecified)
51 | 6.06 | O=C(Nc1ccc(-c2cscn2)cc1)C1CCCN(Cc2ccc(F)c(F)c2)C1 (stereo unspecified)
52 | 8.10 | COc1cccc2c1C(=O)c1c(O)c3c(c(O)c1C2=O)C[C@@](O)(C(=O)CO)C[C@@H]3O[C@H]1C[C@H](N)[C@H](O)[C@H](C)O1 [DOXORUBICIN]

tested on: A-375; test: Induction of senescence-like phenotype in human A-375 cells assessed as enlarged cell size after 3 days by staining based imaging assay; assay type: functional; details: time 3.0 day; in short: as §1

Row | SMILES | Activity
53 | O=C(Nc1ccc(-c2ccc[nH]2)cn1)[C@H]1CCCN(Cc2ccc(F)c(F)c2)C1 | Active

tested on: A-375; test: Induction of senescence-like phenotype in human A-375 cells assessed as nucleus size with increasing cytoplasmic granularity after 3 days by staining based imaging assay; assay type: functional, cell-based; details: time 3.0 day; in short: as §1

Row | SMILES | Activity
54 | O=C(Nc1ccc(-c2ccc[nH]2)cn1)[C@H]1CCCN(Cc2ccc(F)c(F)c2)C1 | Active

tested on: A-375; test: Induction of senescence-like phenotype in human A-375 cells assessed as phenotypic changes after 3 days; assay type: functional, cell-based; details: time 3.0 day; in short: as §1

Row | SMILES | Activity
55 | O=C(Nc1ccc(-c2ccc[nH]2)cn1)[C@H]1CCCN(Cc2ccc(F)c(F)c2)C1 | Active
56 | O=C(Nc1ccc(-c2cscn2)cc1)C1CCCN(Cc2ccc(F)c(F)c2)C1 (stereo unspecified) | Active
